Experimental data pooled from the literature.
Each line is one published result; the experiments were not run side by side.
Effect on: metabolic stability

Compound | species | medium | concentration | time | pH | quantity | result
C[C@H](C(=O)N[C@H]1COc2ccccc2[C@@H]1S(C)(=O)=O)c1ccc(F)cc1 | human | liver microsomes | 1 µM | 1 h |  | microsomal CLint | 3 µL/min/mg
Cc1ccc(F)c2cc(C(=O)N[C@@H]3CCC[C@H](N4CC[C@H](N(C)S(C)(=O)=O)C4)C3)[nH]c12 | human | hepatocytes | 0.5 µM | 2 h |  | scaled CLint | 51 mL/min/kg
C#Cc1ccc2c(c1)C(c1ccccn1)=NCc1c(-c3cnco3)ncn1-2 | human | liver microsomes |  |  |  | microsomal CLint | 0.046 µL/min/mg
CN(C)CCc1c[nH]c2ccccc12 | human | hepatocytes | 0.6 µM |  |  | hepatocyte CLint | 19.4 µL/min/10⁶ cells
CCCCCn1cc(C(=O)Nc2cccc3ccccc23)c2ccccc21 | male human | liver microsomes | 1 µM |  | pH 7.4 | microsomal CLint | 300 µL/min/mg
COC(=O)N[C@H](C(=O)NN(CC[C@@]1(Cc2ccccc2)C(=O)N([C@H]2c3ccccc3C[C@H]2O)C[C@@H]1O)Cc1ccc(Br)cc1)C(C)(C)C | human | liver microsomes | 1 µM |  | pH 7.35 | microsomal CLint | > 300 µL/min/mg
Cc1nc([C@@](C)(CC2CC2)NC(=O)c2cc(OCC(F)(F)F)c(C3CC3)cn2)no1 | human | hepatocytes |  |  |  | hepatocyte CLint | 17 µL/min/10⁶ cells
CCCCCn1nc(C(=O)Nc2cccc3ccccc23)c2ccccc21 | male human | liver microsomes | 1 µM |  | pH 7.4 | microsomal CLint | 410 µL/min/mg
Cc1cc(C)nc(Nc2ncc(C(=O)NCCc3c(C)[nH]c4ccccc34)cn2)c1 | human | liver microsomes | 1 µM |  |  | microsomal CLint | 25 µL/min/mg
Cc1nonc1Cn1nnc2c(N3CC[C@H](O)C3)nc(C(C)(C)C)nc21 | human | hepatocytes |  |  |  | hepatocyte CLint | 8.1 µL/min/10⁶ cells
C[C@H]1CN(Cc2ccc(C(F)(F)F)cc2N2CCOCC2)CCN1C(=O)n1ccc(S(=O)(=O)N(C)C)n1 | human | liver microsomes |  |  |  | microsomal CLint | 480 µL/min/mg
CN1CCN(Cc2ccc(NC(=O)c3cncc(C#Cc4cnc(N)c5ncccc45)c3)cc2C(F)(F)F)CC1 | human | liver microsomes |  |  |  | microsomal CLint | 3.6 µL/min/mg
Cc1ncc2n1-c1ccc(Cl)cc1C(c1ccccc1F)=NC2 | human | liver microsomes | 1 µM |  |  | microsomal CLint | > 250 µL/min/mg
NCCc1c[nH]c2ccc(O)cc12 | human | hepatocytes | 5 µM |  |  | hepatocyte CLint | 38.6 µL/min/10⁶ cells
Cc1nc2c(=O)n(C)c(=O)nc-2n(C)n1 | human | liver microsomes |  |  |  | microsomal CLint | < 7.4 µL/min/mg
